In the library only some 2% were active in any assay of this set; here they are far more common.
CDK5 p35 inh: blocks human CDK5/p35 kinase activity | Recombinant CDK5/p35, ADP-Glo luminescence, 60 min | inhibition, % at 10 µM | 330,000 compounds, 0.01% hits | Q00535+Q15078;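 active = highest replicate inhibition of at least 50% and at least 75% of replicates reaching 50%; inconclusive = only one of the two criteria met; inactive = both criteria failed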;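 note: plate controls were DMSO neutral control for no effect and GW8510 at 10 µM for full effect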
Target sequence (Q00535 whole entry, looked up): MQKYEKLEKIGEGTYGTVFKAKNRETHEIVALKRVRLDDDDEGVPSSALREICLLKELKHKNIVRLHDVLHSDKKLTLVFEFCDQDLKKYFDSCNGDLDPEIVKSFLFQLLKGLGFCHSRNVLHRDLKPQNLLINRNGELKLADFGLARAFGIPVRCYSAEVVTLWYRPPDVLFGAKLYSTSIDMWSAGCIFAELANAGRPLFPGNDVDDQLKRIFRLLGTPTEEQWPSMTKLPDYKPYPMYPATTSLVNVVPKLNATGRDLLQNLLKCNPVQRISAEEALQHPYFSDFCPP
Target sequence (Q15078 whole entry, looked up): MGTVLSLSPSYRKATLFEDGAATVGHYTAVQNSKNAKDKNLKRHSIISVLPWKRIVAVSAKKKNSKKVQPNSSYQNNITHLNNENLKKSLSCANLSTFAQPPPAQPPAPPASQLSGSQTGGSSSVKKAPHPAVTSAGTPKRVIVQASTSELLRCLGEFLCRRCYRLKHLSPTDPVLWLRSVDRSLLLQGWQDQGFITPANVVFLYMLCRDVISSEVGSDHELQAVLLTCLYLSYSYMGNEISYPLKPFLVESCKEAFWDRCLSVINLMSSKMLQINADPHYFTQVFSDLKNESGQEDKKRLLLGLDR
Statin myotox sup: suppressors of simvastatin-induced myotoxicity in C2C12 myotubes; rescue of ATP level, % at 7.49 µM; ATP luminescence, 48 h; scaled: DMSO 0, geranylgeraniol control 100; AID 602340; 330,000 compounds, 0.78% hits;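 active = mean ATP rescue above about 67%, or every replicate alone reaching that limit, limit read from the data, passing the limit was not always enough; inconclusive = no clear call, values can overlap the other calls; inactive = mean under the limit and some replicate under it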;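 note: myotubes were challenged with 10 µM simvastatin during compound exposure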
dFosB act-1: activators of mouse delta FosB homodimer | P13346 | purified delta FosB, TAMRA-CDK5 oligo fluorescence polarization; percent of positive-control signal above neutral wells | activation, % at 25 µM | 340,000 compounds, 0.99% hits | AID 493131;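 active = mean activation above about 17%, with every replicate also reaching it, limit read from the data, passing the limit was not always enough; inconclusive = only one of the two conditions met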
CAL PDZ FP-1: blocks peptide binding to the human CAL PDZ domain; Q9HD26; purified CAL PDZ, TMR-peptide fluorescence polarization, 1 h; 300,000 compounds, 0.92% hits; AID 602252; inhibition, % at 24.9 µM;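 active = mean inhibition of at least 30% with at least half of replicates also reaching 30%; inconclusive = no clear call, values can overlap the other calls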;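 note: 0% = DMSO neutral control and 100% = excess unlabeled competitor peptide PRC23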
S100A4 MyoIIA: blocks human S100A4 binding to myosin IIA peptide; P26447; S100A4/TAMRA-MyoIIA peptide fluorescence polarization; inhibition, % at 10.7 µM; 360,000 compounds, 0.14% hits;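 active = mean inhibition of at least 70% across replicates, with every replicate also reaching that level; inconclusive = mean inhibition reaches 70% but some replicates fall short; inactive = mean inhibition below 70%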
Target sequence (P26447 whole entry, looked up): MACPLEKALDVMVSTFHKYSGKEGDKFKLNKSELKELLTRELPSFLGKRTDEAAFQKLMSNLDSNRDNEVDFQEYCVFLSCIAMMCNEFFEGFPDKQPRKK
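assay system = human S100A4 monomer with TAMRA-labelled myosin IIA peptide | also added = labelled myosin peptide probe, 5 nM | incubation = 5 min between mix addition and reading | control set = DMSO and TFP controls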
CAL PDZ FP-2: blocks peptide binding to human CAL PDZ domain; Q9HD26; purified CAL PDZ, TMR-peptide fluorescence polarization, 1 h; inhibition, % at 20 µM; 330,000 compounds, 0.02% hits; AID 504414;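 active = highest replicate inhibition of at least 40%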;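 note: plate controls were DMSO neutral control wells for no effect and unlabeled competitor peptide control wells for full effect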
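material = purified tagged CAL PDZ domain construct (CerCALP) | buffer or medium = sodium phosphate/NaCl buffer pH 7.4 with TCEP, IgG, Thesit | reagent = TMR-labelled reporter peptide T*-PRC34 bound in PDZ groove | incubation = 1 h room-temperature incubation prior to read | measured by = fluorescence polarization (mP) | evaluation = percent inhibition from loss of millipolarization | control set = unlabelled peptide and DMSO controls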
dFosB act-2: enhances mouse delta FosB homodimer binding to DNA | activation, % at 24.9 µM | shares compounds with dFosB act-1 | 2,400 tested, under 10 active | purified delta FosB, TAMRA-CDK5 oligo fluorescence polarization; normalised: neutral wells 0, positive control 100;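 active = highest replicate activation at or above 34% and every replicate reaching that threshold; inconclusive = meets only one of the two criteria; inactive = meets neither criterion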;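 note: higher polarization means more probe DNA bound by delta FosB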
The depositor's hits bear a star.

`CCCC(=O)Nc1ccc2c(c1)OC[C@H](C)N(CC1CCCC1)C[C@@H](C)[C@H](OC)CN(C)C2=O` gave Statin myotox sup 3.2 and S100A4 MyoIIA -2.2.
Screening COC(=O)C1=C(COc2ccccc2)NC(=O)NC1c1ccc(Br)cc1 (stereo not given) returned CDK5 p35 inh 0.6, Statin myotox sup 15.0, dFosB act-1 35.5*, CAL PDZ FP-1 1.6, S100A4 MyoIIA -18.3, CAL PDZ FP-2 -0.1 and dFosB act-2 2.4.
Screening COc1cccc(C(=O)Nc2ccc(NC(=O)c3ccco3)c(Cl)c2)c1 returned CDK5 p35 inh 0.7, dFosB act-1 23.5*, CAL PDZ FP-1 2.1, S100A4 MyoIIA 1.7, CAL PDZ FP-2 0.5 and dFosB act-2 3.0.
For C[C@@H]1CN([C@H](C)CO)C(=O)c2cc(NC(=O)C3CC3)ccc2O[C@H]1CN(C)Cc1ccc2c(c1)OCO2 the results were Statin myotox sup -6.6 and S100A4 MyoIIA -1.7.
Cc1cccn2c(=O)c(/C=N/O)c(Nc3ccccc3F)nc12 was read as CDK5 p35 inh 2.6, dFosB act-1 20.0*, CAL PDZ FP-1 -4.6, S100A4 MyoIIA 1.8, CAL PDZ FP-2 -1.1 and dFosB act-2 0.6.
For Cc1noc(C)c1S(=O)(=O)Nc1ccc2c(c1)CC(=O)N([C@@H](C)CO)C[C@H](C)[C@H](CN(C)Cc1ccc(Cl)c(Cl)c1)O2 the results were Statin myotox sup 35.1 and S100A4 MyoIIA 11.3.
`Cc1cc(C=C(C#N)C#N)c(C)n1-c1ccccc1` gave CDK5 p35 inh -0.5, Statin myotox sup 6.0, dFosB act-1 -4.3, CAL PDZ FP-1 -3.9 and CAL PDZ FP-2 0.9.
For COc1cccc(C(=O)Nc2c3c(nn2-c2ccc(Cl)cc2)CS(=O)(=O)C3)c1OC the results were CDK5 p35 inh 0.3, Statin myotox sup 0.5, dFosB act-1 -17.3, CAL PDZ FP-1 0.9, S100A4 MyoIIA -5.1 and CAL PDZ FP-2 -0.7.
`O=C(C[C@H]1C/C=C\CC[C@@H](Cc2ccc(F)cc2)C(=O)O[C@@H](c2ccccc2)CNC1=O)N[C@@H](CO)Cc1ccccc1` gave CDK5 p35 inh -1.0, Statin myotox sup -10.0, dFosB act-1 116.0*, CAL PDZ FP-1 -1.3, S100A4 MyoIIA -2.3, CAL PDZ FP-2 -0.1 and dFosB act-2 -0.3.
Cc1cc(C)c2nc(C)cc(N/N=C/c3ccc(O)cc3)c2c1 was read as CDK5 p35 inh 4.5, Statin myotox sup -73.0, dFosB act-1 -41.2, CAL PDZ FP-1 11.6, S100A4 MyoIIA 5.5 and CAL PDZ FP-2 15.5.
For COc1cc(-n2c(=O)c3ccccc3n(Cc3cccnc3)c2=O)cc(OC)c1OC the results were CDK5 p35 inh 2.2, dFosB act-1 8.2, CAL PDZ FP-1 -2.1 and CAL PDZ FP-2 -0.2.
Screening Cc1ccccc1-c1cc(=O)c2c(O)cccc2o1 returned CDK5 p35 inh -0.9, Statin myotox sup -9.9, dFosB act-1 -1.6, CAL PDZ FP-1 -2.4, S100A4 MyoIIA -2.2 and CAL PDZ FP-2 -0.1.
`CC(=O)Nc1ccccc1-c1nc2ccccc2nc1OCC(=O)c1ccc2ccccc2c1` gave CDK5 p35 inh -0.3, Statin myotox sup 12.6, dFosB act-1 30.4*, CAL PDZ FP-1 -0.6, CAL PDZ FP-2 -2.1 and dFosB act-2 -3.9.
`COc1ccc2cc(OCC(=O)NNC(=O)Nc3ccc(C(C)=O)cc3)ccc2c1` gave CDK5 p35 inh 2.4, Statin myotox sup -7.8, dFosB act-1 99.3*, CAL PDZ FP-1 -4.1, S100A4 MyoIIA 0.9, CAL PDZ FP-2 -7.4 and dFosB act-2 5.2.
Cc1ccc(S(=O)(=O)Nc2ccc(NC(=O)Nc3ccc(F)cc3F)cc2)cc1 was read as CDK5 p35 inh 0.3, dFosB act-1 20.2*, CAL PDZ FP-1 1.2, CAL PDZ FP-2 0.4 and dFosB act-2 4.5.
Screening Nc1nonc1-n1nnc(C(=O)N/N=C/c2ccccc2Cl)c1-c1ccc2c(c1)OCO2 returned CDK5 p35 inh 0.4, Statin myotox sup -1.1, dFosB act-1 25.0*, CAL PDZ FP-1 6.0, S100A4 MyoIIA -2.2, CAL PDZ FP-2 0.6 and dFosB act-2 0.3.
`Cc1ccc(OCC(=O)Nc2cc(NC(=O)COc3ccc(C)cc3)cc(C(=O)O)c2)cc1` gave CDK5 p35 inh -0.2, Statin myotox sup 6.9, dFosB act-1 -22.6, CAL PDZ FP-1 -6.0, S100A4 MyoIIA 5.2 and CAL PDZ FP-2 -1.5.
Screening COc1ccccc1NC(=O)c1ccc(NC(=O)Cc2n[nH]c(=O)c3ccccc23)cc1 returned CDK5 p35 inh 3.2, Statin myotox sup -75.1, dFosB act-1 25.0*, CAL PDZ FP-1 0.2, S100A4 MyoIIA -7.9, CAL PDZ FP-2 -0.5 and dFosB act-2 -0.7.
For CCNC(=O)Nc1ccc2c(c1)C(=O)N(C)[C@H]1CC[C@@H](CC(=O)N[C@@H](C)c3ccccc3)O[C@@H]1CO2 the results were Statin myotox sup -9.5 and S100A4 MyoIIA 66.2.
For COc1ccc2[nH]c3c(=O)n(CCCC(=O)NC4CCC(C)CC4)c(=S)[nH]c3c2c1 (stereo not given) the results were CDK5 p35 inh 1.1, Statin myotox sup 1.1, dFosB act-1 53.2*, CAL PDZ FP-1 -2.1, S100A4 MyoIIA -5.2, CAL PDZ FP-2 -0.8 and dFosB act-2 -5.5.
`CC(=O)Nc1nnc(SCC(=O)c2ccc3c(c2)Cc2ccccc2-3)s1` gave CDK5 p35 inh 0.6, Statin myotox sup 16.5, dFosB act-1 -2.7, CAL PDZ FP-1 -2.4 and CAL PDZ FP-2 -0.6.
`CN1c2ccccc2N(C)C1(C)c1ccccc1` gave CDK5 p35 inh 0.4, dFosB act-1 -5.1, CAL PDZ FP-1 -1.2, S100A4 MyoIIA 66.8 and CAL PDZ FP-2 -0.4.
For O=C(Cc1csc(Nc2nc(=S)[nH]c3ccccc23)n1)NCCCN1CCN(c2ccccc2F)CC1 the results were CDK5 p35 inh 0.9, Statin myotox sup -10.4, dFosB act-1 20.4*, CAL PDZ FP-1 -3.5, S100A4 MyoIIA -5.6, CAL PDZ FP-2 -1.2 and dFosB act-2 2.8.
For COC(=O)CCC(=O)c1oc2ccc(Br)cc2c1N the results were CDK5 p35 inh 3.4, Statin myotox sup 1.3, dFosB act-1 -5.0 and CAL PDZ FP-2 -1.5.
`CC(=O)Nc1ccc(NC(=O)CNC(=O)c2sc3ccccc3c2Cl)cc1` gave CDK5 p35 inh -0.1, Statin myotox sup -2.9, dFosB act-1 42.1*, CAL PDZ FP-1 -3.3, S100A4 MyoIIA -5.0, CAL PDZ FP-2 -2.1 and dFosB act-2 1.4.
COc1cc(OC)cc(-c2nc(SCC(=O)Nc3ccccc3F)n[nH]2)c1 was read as CDK5 p35 inh -2.4, Statin myotox sup 2.4, dFosB act-1 -7.8, S100A4 MyoIIA -6.3 and CAL PDZ FP-2 -1.9.

Source: PubChem BioAssay
